{"source": "ChEMBL document CHEMBL4732088", "about": "“Identification and optimization of piperlongumine analogues as potential antioxidant and anti-inflammatory agents via activation of Nrf2” (Eur J Med Chem, 2021)", "key": {"PC-12 [1]": {"test_system": "PC-12", "assay": "Protection against 6-OHDA-induced apoptosis in rat PC12 cells assessed as late apoptotic cells at 10 uM incubated for 24 hrs by annexin V FITC/propidium iodide staining based flow cytometry (reference value: 7.6 %)", "format": "functional"}, "PC-12 [2]": {"test_system": "PC-12", "assay": "Protection against 6-OHDA-induced mitochondrial dysfunction in rat PC12 cells assessed as change in mitochondrial membrane potential at 20 uM pretreated with compound followed by 6-OHDA addition by JC-1 staining based flow cytometry (reference value: 73.2 %)", "format": "functional", "outline": "(§1)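 Mitochondrial membrane potential in PC12 cells pretreated with compound (5, 10, 20 μM), then exposed to H₂O₂ (200 μM) or 6-OHDA (150 μM). JC-1 staining, red-to-green fluorescence shift read by flow cytometry. Mean ± SD, n = 3.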"}, "PC-12 [3]": {"test_system": "PC-12", "assay": "Prevention of 6-OHDA-induced calcium overload in rat PC12 cells assessed as reduction in intracellular free calcium by measuring mean fluorescence intensity at 5 uM pretreated with compound followed by 6-OHDA addition measured after 24 hrs by Fluo-3AM based fluorescence assay (reference value: 6708.18%)", "format": "functional"}, "PC-12 [4]": {"test_system": "PC-12", "assay": "Protection against H2O2-induced mitochondrial dysfunction in rat PC12 cells assessed as change in mitochondrial membrane potential at 20 uM pretreated with compound followed by H2O2 addition by JC-1 staining based flow cytometry (reference value: 78.7 %)", "format": "functional", "outline": "as §1"}, "PC-12 [5]": {"test_system": "PC-12", "assay": "Neuroprotective activity against 6-OHDA-induced cell damage in rat PC12 cells assessed as cell viability at 20 uM after 24 hrs by MTT assay (reference value: 45.23 +/- 4.37 %)", "format": "functional", "conditions": "read-out: Activity"}, "PC-12 [6]": {"test_system": "PC-12", "assay": "Protection against 6-OHDA-induced apoptosis in rat PC12 cells assessed as viable cells at 10 uM incubated for 24 hrs by annexin V FITC/propidium iodide staining based flow cytometry (reference value: 72.0 %)", "format": "functional", "conditions": "read-out: Activity"}, "PC-12 [7]": {"test_system": "PC-12", "assay": "Prevention of H2O2-induced calcium overload in rat PC12 cells assessed as reduction in intracellular free calcium by measuring mean fluorescence intensity at 20 uM pretreated with compound followed by H2O2 addition by Fluo-3AM based fluorescence assay (reference value: 17791.36%)", "format": "functional", "conditions": "time 24 hrs"}, "PC-12 [8]": {"test_system": "PC-12", "assay": "Protection against 6-OHDA-induced oxidative damage in rat PC12 cells assessed as intracellular ROS level by measuring mean fluorescence intensity at 10 uM pretreated with compound followed by 6-OHDA stimulation by DCFH-DA staining based flow cytometry (reference value: 26327.34)", "format": "functional"}, "[9]": {"target": "T1, Nuclear factor erythroid 2-related factor 2 (Rattus norvegicus) (UniProt O54968)", "T1 sequence (whole entry)": "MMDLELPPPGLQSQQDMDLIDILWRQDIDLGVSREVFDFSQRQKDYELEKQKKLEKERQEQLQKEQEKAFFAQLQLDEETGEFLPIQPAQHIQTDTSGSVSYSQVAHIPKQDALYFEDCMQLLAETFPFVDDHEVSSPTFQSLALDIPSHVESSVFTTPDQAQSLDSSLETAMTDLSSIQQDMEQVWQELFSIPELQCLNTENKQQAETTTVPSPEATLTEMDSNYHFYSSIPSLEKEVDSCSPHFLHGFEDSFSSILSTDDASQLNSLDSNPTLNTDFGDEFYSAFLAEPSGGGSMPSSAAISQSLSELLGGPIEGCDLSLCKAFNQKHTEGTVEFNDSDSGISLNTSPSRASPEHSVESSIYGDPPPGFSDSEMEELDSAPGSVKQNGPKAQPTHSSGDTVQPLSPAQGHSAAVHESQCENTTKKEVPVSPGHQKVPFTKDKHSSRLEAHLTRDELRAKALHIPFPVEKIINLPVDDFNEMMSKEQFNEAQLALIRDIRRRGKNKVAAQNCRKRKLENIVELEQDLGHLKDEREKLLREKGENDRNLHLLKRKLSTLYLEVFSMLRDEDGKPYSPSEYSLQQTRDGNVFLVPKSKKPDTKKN", "assay": "Activation of Nrf2 in rat PC12 cells assessed as increase in TrxR1 protein level at 20 uM after 24 hrs by Western blot analysis", "format": "cell-based", "conditions": "PC-12, filed as activator"}, "PC-12 [10]": {"test_system": "PC-12", "assay": "Neuroprotective activity against H2O2-induced apoptosis in rat PC12 cells assessed as reduction in apoptotic nuclei at 5 to 20 uM pretreated with compound followed by H2O2 addition by Hoechst 33342 staining based fluorescence microscopy analysis", "format": "functional, cell-based", "conditions": "dose 5-20 µM", "outline": "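PC12 cells pretreated with compound before H₂O₂ or 6-OHDA; nuclei stained with Hoechst 33342, imaged on a high-content system with phase-contrast views; apoptotic nuclei scored as bright condensed aggregates; n = 3.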"}, "PC-12 [11]": {"test_system": "PC-12", "assay": "Protection against 6-OHDA-induced mitochondrial dysfunction in rat PC12 cells assessed as change in mitochondrial membrane potential at 10 uM pretreated with compound followed by 6-OHDA addition by JC-1 staining based flow cytometry (reference value: 73.2 %)", "format": "functional", "outline": "as §1"}, "PC-12 [12]": {"test_system": "PC-12", "assay": "Protection against H2O2-induced mitochondrial dysfunction in rat PC12 cells assessed as change in mitochondrial membrane potential at 10 uM pretreated with compound followed by H2O2 addition by JC-1 staining based flow cytometry (reference value: 78.7 %)", "format": "functional", "outline": "as §1"}, "[13]": {"target": "T1, Nuclear factor erythroid 2-related factor 2 (Rattus norvegicus)", "assay": "Activation of Nrf2 in rat PC12 cells assessed as increase in NQO1 protein level at 20 uM after 24 hrs by Western blot analysis", "format": "cell-based", "conditions": "PC-12, filed as activator"}, "[14]": {"assay": "Antioxidant activity assessed as ABTS radical scavenging activity", "format": "functional"}, "PC-12 [15]": {"test_system": "PC-12", "assay": "Protection against 6-OHDA-induced mitochondrial dysfunction in rat PC12 cells assessed as change in mitochondrial membrane potential loss at 10 uM pretreated with compound followed by 6-OHDA addition by JC-1 staining based flow cytometry (reference value: 26.8 %)", "format": "functional", "outline": "as §1"}, "[16]": {"target": "T1, Nuclear factor erythroid 2-related factor 2 (Rattus norvegicus)", "assay": "Activation of Nrf2 in rat PC12 cells assessed as increase in NQO1 protein level after 24 hrs by Western blot analysis", "format": "cell-based", "conditions": "PC-12, filed as activator, dose 5-20 µM", "outline": "(§2)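 PC12 cells treated with compound for 24 h at rising concentrations; NQO1, HO-1, TrxR1, GCLM, GCLC protein detected by Western blot.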"}, "PC-12 [17]": {"test_system": "PC-12", "assay": "Protection against 6-OHDA-induced apoptosis in rat PC12 cells assessed as necrotic cells at 20 uM incubated for 24 hrs by annexin V FITC/propidium iodide staining based flow cytometry (reference value: 1.1 %)", "format": "functional"}, "BV-2": {"test_system": "BV-2", "assay": "Antiinflammatory activity in mouse BV2 cells transfected with control siRNA assessed as inhibition of LPS-induced IL-6 production at 20 uM pretreated with compound followed by LPS stimulation for 18 hrs"}, "PC-12 [18]": {"test_system": "PC-12", "assay": "Protection against H2O2-induced mitochondrial dysfunction in rat PC12 cells assessed as change in mitochondrial membrane potential loss at 10 uM pretreated with compound followed by H2O2 addition by JC-1 staining based flow cytometry (reference value: 21.3 %)", "format": "functional", "outline": "as §1"}, "PC-12 [19]": {"test_system": "PC-12", "assay": "Protection against H2O2-induced apoptosis in rat PC12 cells assessed as viable cells at 10 uM incubated for 24 hrs by annexin V FITC/propidium iodide staining based flow cytometry (reference value: 79.3 %)", "format": "functional", "conditions": "read-out: Activity"}, "PC-12 [20]": {"test_system": "PC-12", "assay": "Protection against H2O2-induced oxidative damage in rat PC12 cells assessed as intracellular ROS level by measuring mean fluorescence intensity at 5 uM pretreated with compound followed by H2O2 stimulation by DCFH-DA staining based flow cytometry (reference value: 233032.55)", "format": "functional"}, "[21]": {"target": "T1, Nuclear factor erythroid 2-related factor 2 (Rattus norvegicus)", "assay": "Activation of Nrf2 in rat PC12 cells assessed as increase in GCLM protein level after 24 hrs by Western blot analysis", "format": "cell-based", "conditions": "PC-12, filed as activator, dose 5-20 µM", "outline": "as §2"}}, "note": "Active and inactive are the calls of the source. The calls are words filed in the database; no cut-off is given here.", "data": [{"smiles": "CCN(C)C(=O)N1CCN(C(=O)/C=C/c2ccc(F)cc2)C1=O", "values": [{"measurement": "Activity", "setting": "PC-12 [1]", "result": 6.3, "unit": "%"}, {"measurement": "Activity", "setting": "PC-12 [2]", "result": 89.3, "unit": "%"}, {"measurement": "Flu intensity", "setting": "PC-12 [3]", "result": 4910.91}, {"measurement": "Activity", "setting": "PC-12 [4]", "result": 92.8, "unit": "%"}, {"measurement": "viability at 20 µM", "setting": "PC-12 [5]", "result": 75.4, "unit": "%"}, {"measurement": "viability at 10 µM", "setting": "PC-12 [6]", "result": 85.4, "unit": "%"}, {"measurement": "Flu intensity", "setting": "PC-12 [7]", "result": 6730.32}, {"measurement": "Flu intensity", "setting": "PC-12 [8]", "result": 12110.88}, {"measurement": "Activity", "setting": "[9]", "result": "Active"}, {"measurement": "Activity", "setting": "PC-12 [10]", "result": "Active"}, {"measurement": "Activity", "setting": "PC-12 [11]", "result": 83.6, "unit": "%"}, {"measurement": "Activity", "setting": "PC-12 [12]", "result": 90.2, "unit": "%"}, {"measurement": "Activity", "setting": "[13]", "result": "Active"}, {"measurement": "Activity", "setting": "[14]", "result": "inactive"}, {"measurement": "Activity", "setting": "PC-12 [15]", "result": 16.3, "unit": "%"}, {"measurement": "Activity", "setting": "[16]", "result": "Dose-dependent effect"}, {"measurement": "Activity", "setting": "PC-12 [17]", "result": 0.8, "unit": "%"}, {"measurement": "Activity", "setting": "BV-2", "result": "Active"}, {"measurement": "Activity", "setting": "PC-12 [18]", "result": 9.7, "unit": "%"}, {"measurement": "viability at 10 µM", "setting": "PC-12 [19]", "result": 92.4, "unit": "%"}, {"measurement": "Flu intensity", "setting": "PC-12 [20]", "result": 205329.36}, {"measurement": "Activity", "setting": "[21]", "result": "Dose-dependent effect"}]}]}
